Measurements published in ChEMBL document CHEMBL2311528, “Synthesis of spirolactone-type diterpenoid derivatives from kaurene-type oridonin with improved antiproliferative effects and their apoptosis-inducing activity in human hepatoma Bel-7402 cells” (Eur J Med Chem, 2013).

What was measured:
[1] = system: K562; assay: Antiproliferative activity against human K562 cells assessed as growth inhibition by MTT assay; assay type: functional, cell-based
Summary of the method: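 K562 cells in log phase seeded at 5 × 10⁴ cells/mL and treated in triplicate across a 0.39–100 range. Cultures were kept at 37 °C in humidified 5% CO2. At 72 h, MTT (5 mg/mL) was added for 4 h, formazan was dissolved in DMSO, and OD was read at 490 nm. IC50 is the concentration giving 50% growth inhibition, reported as mean ± S.D. of three independent experiments.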

[2] = system: Bel-7402; assay: Antiproliferative activity against human Bel7402 cells assessed as growth inhibition by MTT assay; assay type: functional, cell-based
Summary of the method: (§1)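 Cells treated in triplicate over a range of concentrations at 37 °C in humidified 5% CO2. At 72 h, MTT (5 mg/mL) was added for 4 h, followed by DMSO solubilisation and OD at 490 nm. IC50 is the concentration giving 50% growth inhibition, reported as mean ± S.D. of three independent experiments.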

[3] = system: MGC-803; assay: Antiproliferative activity against human MGC803 cells assessed as growth inhibition by MTT assay; assay type: functional, cell-based; summary of the method: as §1
[4] = Antiproliferative activity against human CaEs17 cells assessed as growth inhibition by MTT assay; assay type: functional, cell-based; summary of the method: as §1
[5] = target: Glutathione S-transferase P (Homo sapiens) (UniProt P09211); assay: Inhibition of glutathione S-transferase pi in human Bel7402 cell lysates at 40 uM using CDNB and GSH as substrates by spectrophotometry; conditions: Bel-7402
[6] = system: Bel-7402; assay: Induction of apoptosis in human Bel7402 cells assessed as viable cells level at 0.6 uM incubated for 3 days by Annexin-V and propidium iodide double staining based flow cytometry (reference value: 92.6%); assay type: functional
[7] = system: Bel-7402; assay: Induction of cell cycle arrest in human Bel7402 cells assessed as accumulation at S phase at 0.6 uM incubated for 48 hrs by propidium iodide staining based flow cytometry (reference value: 31.89%); assay type: functional
Summary of the method: (§2)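 Bel-7402 seeded at 5.0 × 10³ cells/well and grown 24 h at 37 °C. Exponentially growing cells were treated for 48 h, alongside untreated and DMSO-solvent controls. Cells were then centrifuged, fixed overnight in 70% ethanol at 4 °C, and analysed by flow cytometry for phase distribution.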

[8] = system: Bel-7402; assay: Induction of cell cycle arrest in human Bel7402 cells assessed as accumulation at G1 phase at 0.8 uM incubated for 48 hrs by propidium iodide staining based flow cytometry (reference value: 63.86%); assay type: functional; summary of the method: as §2
[9] = system: MGC-803; assay: Potency index, ratio of IC50 for oridonin to IC50 for test compound against human MGC803 cells; assay type: functional
[10] = system: Bel-7402; assay: Induction of apoptosis in human Bel7402 cells assessed as early apoptotic cells level at 1 uM incubated for 3 days by Annexin-V and propidium iodide double staining based flow cytometry (reference value: 4.5%); assay type: functional
[11] = system: Bel-7402; assay: Induction of cell cycle arrest in human Bel7402 cells assessed as accumulation at G2/M phase at 1 uM incubated for 48 hrs by propidium iodide staining based flow cytometry (reference value: 4.75%); assay type: functional; summary of the method: as §2
[12] = Potency index, ratio of IC50 for oridonin to IC50 for test compound against human CaEs17 cells; assay type: functional
[13] = system: Bel-7402; assay: Potency index, ratio of IC50 for oridonin to IC50 for test compound against human Bel7402 cells; assay type: functional
[14] = system: Bel-7402; assay: Induction of cell cycle arrest in human Bel7402 cells assessed as accumulation at S phase at 1 uM incubated for 48 hrs by propidium iodide staining based flow cytometry (reference value: 31.89%); assay type: functional; summary of the method: as §2
[15] = system: Bel-7402; assay: Induction of cell cycle arrest in human Bel7402 cells assessed as accumulation at G1 phase at 1 uM incubated for 48 hrs by propidium iodide staining based flow cytometry (reference value: 63.86%); assay type: functional; summary of the method: as §2
[16] = system: Bel-7402; assay: Induction of apoptosis in human Bel7402 cells assessed as late apoptotic cells level at 0.8 uM incubated for 3 days by Annexin-V and propidium iodide double staining based flow cytometry (reference value: 2.4%); assay type: functional
[17] = system: Bel-7402; assay: Induction of apoptosis in human Bel7402 cells assessed as necrotic cells level at 1 uM incubated for 3 days by Annexin-V and propidium iodide double staining based flow cytometry (reference value: 0.5%); assay type: functional
[18] = system: Bel-7402; assay: Induction of cell cycle arrest in human Bel7402 cells assessed as accumulation at G2/M phase at 0.8 uM incubated for 48 hrs by propidium iodide staining based flow cytometry (reference value: 4.75%); assay type: functional; summary of the method: as §2
[19] = system: Bel-7402; assay: Induction of apoptosis in human Bel7402 cells assessed as early apoptotic cells level at 0.8 uM incubated for 3 days by Annexin-V and propidium iodide double staining based flow cytometry (reference value: 4.5%); assay type: functional
[20] = system: Bel-7402; assay: Induction of apoptosis in human Bel7402 cells assessed as necrotic cells level at 0.6 uM incubated for 3 days by Annexin-V and propidium iodide double staining based flow cytometry (reference value: 0.5%); assay type: functional
[21] = system: Bel-7402; assay: Induction of cell cycle arrest in human Bel7402 cells assessed as accumulation at S phase at 0.8 uM incubated for 48 hrs by propidium iodide staining based flow cytometry (reference value: 31.89%); assay type: functional; summary of the method: as §2
[22] = system: Bel-7402; assay: Induction of cell cycle arrest in human Bel7402 cells assessed as accumulation at G1 phase at 0.6 uM incubated for 48 hrs by propidium iodide staining based flow cytometry (reference value: 63.86%); assay type: functional; summary of the method: as §2
[23] = system: Bel-7402; assay: Induction of apoptosis in human Bel7402 cells assessed as late apoptotic cells level at 1 uM incubated for 3 days by Annexin-V and propidium iodide double staining based flow cytometry (reference value: 2.4%); assay type: functional
[24] = system: Bel-7402; assay: Induction of apoptosis in human Bel7402 cells assessed as viable cells level at 0.8 uM incubated for 3 days by Annexin-V and propidium iodide double staining based flow cytometry (reference value: 92.6%); assay type: functional
[25] = system: Bel-7402; assay: Induction of apoptosis in human Bel7402 cells assessed as necrotic cells level at 0.8 uM incubated for 3 days by Annexin-V and propidium iodide double staining based flow cytometry (reference value: 0.5%); assay type: functional
[26] = system: Bel-7402; assay: Induction of apoptosis in human Bel7402 cells assessed as early apoptotic cells level at 0.6 uM incubated for 3 days by Annexin-V and propidium iodide double staining based flow cytometry (reference value: 4.5%); assay type: functional
[27] = system: Bel-7402; assay: Induction of apoptosis in human Bel7402 cells assessed as late apoptotic cells level at 0.6 uM incubated for 3 days by Annexin-V and propidium iodide double staining based flow cytometry (reference value: 2.4%); assay type: functional
[28] = system: K562; assay: Potency index, ratio of IC50 for oridonin to IC50 for test compound against human K562 cells; assay type: functional
[29] = system: Bel-7402; assay: Induction of apoptosis in human Bel7402 cells assessed as viable cells level at 1 uM incubated for 3 days by Annexin-V and propidium iodide double staining based flow cytometry (reference value: 92.6%); assay type: functional
[30] = system: Bel-7402; assay: Induction of cell cycle arrest in human Bel7402 cells assessed as accumulation at G2/M phase at 0.6 uM incubated for 48 hrs by propidium iodide staining based flow cytometry (reference value: 4.75%); assay type: functional; summary of the method: as §2

Chain of Glutathione S-transferase P (Homo sapiens) (P09211 2-210 limits assumed): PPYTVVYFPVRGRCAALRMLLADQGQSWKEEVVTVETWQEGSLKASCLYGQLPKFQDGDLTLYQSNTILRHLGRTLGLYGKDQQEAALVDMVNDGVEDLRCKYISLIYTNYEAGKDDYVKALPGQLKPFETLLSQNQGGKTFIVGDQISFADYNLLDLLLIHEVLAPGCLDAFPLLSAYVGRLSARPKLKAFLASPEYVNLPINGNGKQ

C=C1C(=O)[C@@]23C(=O)OC[C@]4([C@@H](OC(C)=O)CCC(C)(C)[C@H]4C=O)[C@@H]2CC[C@H]1[C@H]3OC(=O)c1ccc(OC)cc1
IC50 [1]: 1920 nM | IC50 [2]: 2470 nM | IC50 [3]: 2530 nM | IC50 [4]: 1960 nM

CC(=O)O[C@H]1C(=O)[C@@]2(C)[C@H]([C@H](OC(=O)c3ccccc3)[C@]3(O)C[C@H](OC(=O)[C@H](O)[C@@H](NC(=O)c4ccccc4)c4ccccc4)C(C)=C1C3(C)C)[C@]1(OC(C)=O)CO[C@@H]1C[C@@H]2O [PACLITAXEL]
IC50 [4]: 430 nM

C=C1C(=O)[C@@]23C(=O)OC[C@]4([C@@H](OC(C)=O)CCC(C)(C)[C@H]4C=O)[C@@H]2CC[C@H]1[C@H]3OC(C)=O
IC50 [1]: 1740 nM | IC50 [2]: 3960 nM | IC50 [3]: 3470 nM | IC50 [4]: 2800 nM | inhibition [5]: 7.08%

C=C1C(=O)[C@@]23C(=O)OC[C@]4([C@@H](OC(C)=O)CCC(C)(C)[C@H]4C=O)[C@@H]2CC[C@H]1[C@H]3OC(=O)CC
IC50 [1]: 1500 nM | IC50 [2]: 3780 nM | IC50 [3]: 3220 nM | IC50 [4]: 2770 nM

C=C1C(=O)[C@@]23C(=O)OC[C@]4([C@@H](OC(C)=O)CCC(C)(C)[C@H]4C=O)[C@@H]2CC[C@H]1[C@H]3OC(=O)c1ccc(C)cc1
IC50 [1]: 1310 nM | IC50 [2]: 2090 nM | IC50 [3]: 1900 nM | IC50 [4]: 1830 nM

C=C1C(=O)[C@@]23C(=O)OC[C@]4([C@@H](OC(C)=O)CCC(C)(C)[C@H]4C=O)[C@@H]2CC[C@H]1[C@H]3OC(=O)c1ccccc1Cl
IC50 [1]: 390 nM | Activity [6]: 87.2% | Activity [7]: 20.73% | Activity [8]: 41.69% | Ratio IC50 [9]: 4 | Activity [10]: 21% | Activity [11]: 92.16% | Ratio IC50 [12]: 18 | IC50 [2]: 1390 nM | IC50 [3]: 1280 nM | Ratio IC50 [13]: 5 | Activity [14]: 0% | Activity [15]: 7.84% | Activity [16]: 9.3% | IC50 [4]: 600 nM | Activity [17]: 0.6% | Activity [18]: 53.3% | Activity [19]: 9.6% | inhibition [5]: 0% | Activity [20]: 0.1% | Activity [21]: 5.28% | Activity [22]: 56.07% | Activity [23]: 12.4% | Activity [24]: 80.9% | Activity [25]: 0.3% | Activity [26]: 8.8% | Activity [27]: 3.8% | Ratio IC50 [28]: 12 | Activity [29]: 66% | Activity [30]: 23.2%

C=C1C(=O)[C@@]23C(=O)OC[C@]4([C@@H](OC(C)=O)CCC(C)(C)[C@H]4C=O)[C@@H]2CC[C@H]1[C@H]3OC(=O)c1ccccc1
IC50 [1]: 1400 nM | IC50 [2]: 3050 nM | IC50 [3]: 2180 nM | IC50 [4]: 1990 nM

C=C1C(=O)[C@@]23C(=O)OC[C@]4([C@@H](OC(C)=O)CCC(C)(C)[C@H]4C=O)[C@@H]2CC[C@H]1[C@H]3OC(=O)CCCC
IC50 [1]: 1560 nM | IC50 [2]: 3640 nM | IC50 [3]: 2490 nM | IC50 [4]: 2850 nM

C=C1C(=O)[C@@]23C(=O)OC[C@]4([C@@H](OC(C)=O)CCC(C)(C)[C@H]4C=O)[C@@H]2CC[C@H]1[C@H]3OC(=O)c1ccc(Cl)cc1
IC50 [1]: 870 nM | IC50 [2]: 1510 nM | IC50 [3]: 1730 nM | IC50 [4]: 1250 nM

C=C1C(=O)[C@@]23C(=O)OC[C@]4([C@@H](OC(C)=O)CCC(C)(C)[C@H]4C=O)[C@@H]2CC[C@H]1[C@H]3OC(=O)c1ccc([N+](=O)[O-])cc1
IC50 [1]: 1140 nM | IC50 [2]: 1740 nM | IC50 [3]: 1980 nM | IC50 [4]: 1600 nM

C=C1C(=O)[C@@]23C(=O)OC[C@]4([C@@H](OC(C)=O)CCC(C)(C)[C@H]4C=O)[C@@H]2CC[C@H]1[C@H]3OC(=O)c1ccc(C(F)(F)F)cc1
IC50 [1]: 3150 nM | IC50 [2]: 5090 nM | IC50 [3]: 5540 nM | IC50 [4]: 9160 nM
